Measured values taken from ChEMBL document CHEMBL1629492 (Eur J Med Chem, 2010).

Tests used:
[1] = species: Rattus norvegicus; assay: Selectivity ratio of Ki for alpha1D adrenoceptor in Wistar rat thoracic aorta to Ki for Alpha-1B adrenoceptor in Wistar rat spleen; type: tissue-based
[2] = target: T1, Alpha-1B adrenergic receptor (Homo sapiens, UniProt P35368); assay: Displacement of [3H]prazosin from human Alpha-1B adrenoceptor expressed in CHO cells; type: cell-based
T1 sequence (P35368 whole entry): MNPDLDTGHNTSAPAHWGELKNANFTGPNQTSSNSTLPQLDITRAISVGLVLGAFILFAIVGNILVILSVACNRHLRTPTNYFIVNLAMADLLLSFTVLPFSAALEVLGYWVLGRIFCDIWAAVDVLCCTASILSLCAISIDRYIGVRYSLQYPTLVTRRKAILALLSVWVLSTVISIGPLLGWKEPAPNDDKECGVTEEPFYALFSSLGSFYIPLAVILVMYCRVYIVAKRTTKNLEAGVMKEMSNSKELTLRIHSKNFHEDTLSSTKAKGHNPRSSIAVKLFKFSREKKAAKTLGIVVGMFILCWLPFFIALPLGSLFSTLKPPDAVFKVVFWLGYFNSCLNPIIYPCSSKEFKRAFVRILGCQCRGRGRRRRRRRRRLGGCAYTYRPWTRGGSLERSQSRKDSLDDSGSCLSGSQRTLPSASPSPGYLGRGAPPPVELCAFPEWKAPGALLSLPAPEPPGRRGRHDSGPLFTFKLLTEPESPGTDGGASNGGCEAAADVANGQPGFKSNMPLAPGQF
Outline: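 Membranes ([…], as printed) from CHO cells stably expressing the cloned human α1b subtype were incubated with 0.1–0.4 nM [³H]prazosin and competitor (1 pM up to the top concentration) in 50 mM Tris-HCl, pH 7.4, for 30 min at 25 °C. Non-specific binding was defined with phentolamine, and incubations ended by filtration. Ki was derived from IC50 by Cheng–Prusoff. Reported as pKi from 2–3 triplicate experiments.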

[3] = target: T2, Alpha-1B adrenergic receptor (Rattus norvegicus) (UniProt P15823); assay: (§1) Antagonist activity at Alpha-1B adrenoceptor in Wistar rat spleen assessed as phenylephrine induced contractions after 30 mins; type: functional, tissue-based
T2 sequence (whole entry): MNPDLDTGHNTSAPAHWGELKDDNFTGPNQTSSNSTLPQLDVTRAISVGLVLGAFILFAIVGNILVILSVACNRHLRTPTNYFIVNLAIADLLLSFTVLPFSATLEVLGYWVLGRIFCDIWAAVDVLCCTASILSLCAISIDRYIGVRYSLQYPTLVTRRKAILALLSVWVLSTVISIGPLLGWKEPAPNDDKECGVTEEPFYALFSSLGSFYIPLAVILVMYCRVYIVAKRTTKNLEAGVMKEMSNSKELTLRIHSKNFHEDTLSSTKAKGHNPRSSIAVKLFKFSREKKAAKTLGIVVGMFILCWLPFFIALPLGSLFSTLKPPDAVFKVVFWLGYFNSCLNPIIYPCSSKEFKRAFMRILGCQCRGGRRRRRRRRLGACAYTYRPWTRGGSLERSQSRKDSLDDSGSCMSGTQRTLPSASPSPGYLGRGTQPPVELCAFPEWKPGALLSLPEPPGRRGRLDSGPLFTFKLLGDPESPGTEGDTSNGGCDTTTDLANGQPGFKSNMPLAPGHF
Outline: (§2)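 Spleen strips from male Wistar rats (275–300 g) were set up in a 20 mL bath of physiological salt solution (pH 7.4, 37 °C, 95% O2/5% CO2) under 1 g tension and equilibrated 2 h. Two cumulative phenylephrine curves were run, each followed by 30 min washing, then 30 min incubation with vehicle or antagonist before a third curve. Values are Schild pA2, or pKB where slopes were nonparallel; 4–6 experiments.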

[4] = species: Rattus norvegicus; assay: Selectivity ratio of EC50 for alpha1D adrenoceptor in Wistar rat thoracic aorta to Ki for Alpha-1B adrenoceptor in Wistar rat spleen; type: tissue-based
[5] = target: T3, Alpha-1A adrenergic receptor (Rattus norvegicus) (UniProt P43140); assay: Antagonist activity at alpha1A adrenoceptor in Wistar rat vas deferens assessed as noradrenaline induced contractions after 30 mins; type: functional, tissue-based
T3 sequence (whole entry): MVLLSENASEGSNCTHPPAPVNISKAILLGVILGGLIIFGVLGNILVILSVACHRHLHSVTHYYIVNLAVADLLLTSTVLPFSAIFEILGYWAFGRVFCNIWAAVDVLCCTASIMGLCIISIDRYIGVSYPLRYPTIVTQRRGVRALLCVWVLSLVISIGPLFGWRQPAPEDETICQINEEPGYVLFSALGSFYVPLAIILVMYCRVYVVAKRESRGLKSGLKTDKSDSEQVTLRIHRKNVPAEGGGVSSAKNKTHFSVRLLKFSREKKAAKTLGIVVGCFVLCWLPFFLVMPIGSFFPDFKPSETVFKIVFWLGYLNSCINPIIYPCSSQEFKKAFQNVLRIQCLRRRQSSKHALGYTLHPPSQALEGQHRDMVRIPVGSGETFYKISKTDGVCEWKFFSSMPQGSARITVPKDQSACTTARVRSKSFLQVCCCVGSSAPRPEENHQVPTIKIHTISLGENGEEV
Outline: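 Prostatic portions (2 cm) of vas deferens from male Wistar rats (275–300 g) were held under 0.35 g tension in Tyrode solution at 37 °C with cocaine present. Tissues were equilibrated 45 min, primed twice with noradrenaline, then given a cumulative isotonic noradrenaline curve.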

[6] = species: Rattus norvegicus; assay: Selectivity ratio of EC50 for alpha1A adrenoceptor in Wistar rat vas deferens to EC50 for Alpha-1B adrenoceptor in Wistar rat spleen; type: tissue-based
[7] = species: Rattus norvegicus; assay: Selectivity ratio of Ki for alpha1A adrenoceptor in Wistar rat vas deferens to EC50 for Alpha-1D adrenoceptor in Wistar rat thoracic aorta; type: tissue-based
[8] = species: Rattus norvegicus; assay: Selectivity ratio of EC50 for alpha1A adrenoceptor in Wistar rat vas deferens to Ki for Alpha-1B adrenoceptor in Wistar rat spleen; type: tissue-based
[9] = species: Rattus norvegicus; assay: Selectivity ratio of EC50 for alpha1D adrenoceptor in Wistar rat thoracic aorta to EC50 for Alpha-1B adrenoceptor in Wistar rat spleen; type: tissue-based
[10] = target: T4, Alpha-1B adrenergic receptor (Rattus norvegicus, UniProt P15823); assay: as §1; type: functional, tissue-based; conditions: read-out: pA2 (converted); outline: as §2
T4 sequence (P15823 whole entry): T2 sequence (whole entry)

Row | SMILES | Selectivity ratio [1] | Ki [2] [nM] | pKb [3] | Selectivity ratio [4] | pKb [5] | Selectivity ratio [6] | Selectivity ratio [7] | Selectivity ratio [8] | Selectivity ratio [9] | Kb [10] [nM]
1 | COc1ccc(C[C@@H](C)NCCOc2ccccc2OCc2ccccc2)cc1S(N)(=O)=O | 4 | 2.09 | 8.57 | 4 | 9.66 | 12 | 3 | 12 | 4 | 
2 | COc1ccc(C[C@@H](C)NC[C@H]2Oc3ccccc3O[C@H]2C)cc1S(N)(=O)=O | 0.5 | 67.6 |  | 0.5 |  | 1 | 2 | 1 | 0.5 | 30.9
3 | COc1ccc(C[C@@H](C)NCCOc2ccccc2OCC(F)(F)F)cc1S(N)(=O)=O | 1 | 5.5 |  | 1 |  | 4 | 4 | 4 | 1 | 1.1
4 | COc1ccc(C[C@@H](C)NC[C@@H]2Oc3ccccc3O[C@@H]2C)cc1S(N)(=O)=O | 0.8 | 31.6 | 7.76 | 0.8 |  | 1 | 1 | 1 | 0.8 | 
5 | COc1ccc(C[C@@H](C)NCCOc2ccccc2OC(C)C)cc1S(N)(=O)=O | 3 | 1.91 | 8.81 | 3 | 9.66 | 7 | 2 | 7 | 3 | 
